Bioassay records (PubChem)
Most compounds without a hit are left out; they make up all but 1.3% or so of the library.
MT1-MMP act inh – MT1-MMP (human) activation inhibition. P50281. HT1080 RFP-PRO-GFP cells, GFP/RFP ratio fluorescence, overnight; percent of plate control window, DMSO zero. GFP/RFP ratio change, % at 20 µM. 360,000 compounds, 0.061% hits. AID 651647;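 active means GFP/RFP ratio change of at least 30% with cell ATP level not reduced by more than half and red fluorescence within 50% of control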
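Material: RFP-PRO-GFP reporter HT1080 cells. Dosing: single-point 20 µM compound, 1% DMSO. Controls: DMSO and RFP-L50D-GFP cell wells. Timing: cells overnight before dosing, compound overnight, 37 °C, 5% CO2. Measure: GFP/RFP fluorescence ratio.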
H9c2 TAG inh – triacylglycerol accumulation inhibition | inhibition, % at 12.5 µM | AID 651582 | 230,000 compounds, 0.66% hits | H9c2 cells, Nile Red lipid (TAG) fluorescence; cells loaded with 200 µM oleic acid;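 active means pattern-corrected inhibition of lipid staining of at least 50% with the nuclear-stain viability signal not falling by more than 50%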;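 further: 0% = DMSO wells and 100% = triacsin C control wells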
Efflux pump inh – antifungal efflux pump inhibition, Nile Red retention. S. cerevisiae Candida pump triplex. inhibition, % at 10 µM. 330,000 compounds, 0.44% hits. AID 485275;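 active means plate passing quality check with inhibition over a set limit, or well fluorescence over plate mean plus 4 SD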;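 further: Nile Red retained in pooled yeast measured as flow cytometry median fluorescence; 0% = buffer negative control and 100% = Enniatin B positive control; higher means more Nile Red kept so more efflux inhibition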
sPLA2-III inh – Inhibits HGIII-sPLA2 liposome hydrolysis, primary screen; Q9NZ20; QFRET BODIPY PC-A2 liposome hydrolysis, fluorescence; inhibition, % at 12.2 µM; 370,000 compounds, 0.56% hits; AID 743126;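 active means inhibition above mean plus 3 SD of compounds lying within the high and low control bounds, cut at about 19% in these data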;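 further: 0% = median of test compound wells and 100% = no enzyme DMSO wells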
Target sequence (Q9NZ20 whole entry, looked up): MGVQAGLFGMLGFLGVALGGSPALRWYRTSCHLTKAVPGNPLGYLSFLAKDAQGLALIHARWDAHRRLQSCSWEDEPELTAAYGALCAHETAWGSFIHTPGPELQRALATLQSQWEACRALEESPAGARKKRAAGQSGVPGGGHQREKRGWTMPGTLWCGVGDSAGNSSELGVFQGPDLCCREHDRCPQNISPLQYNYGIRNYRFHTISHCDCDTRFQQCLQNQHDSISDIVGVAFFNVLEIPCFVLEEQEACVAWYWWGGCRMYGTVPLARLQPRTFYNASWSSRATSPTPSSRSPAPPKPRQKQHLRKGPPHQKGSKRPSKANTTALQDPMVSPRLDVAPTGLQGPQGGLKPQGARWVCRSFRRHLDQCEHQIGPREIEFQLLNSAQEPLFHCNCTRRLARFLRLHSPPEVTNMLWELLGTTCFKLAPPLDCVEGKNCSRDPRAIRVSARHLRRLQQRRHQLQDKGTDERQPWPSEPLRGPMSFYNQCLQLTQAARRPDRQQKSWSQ
sPLA2 confirm – human GIII-sPLA2 inhibition, confirmation. shares compounds with sPLA2-III inh. recombinant hGIII-sPLA2, BODIPY PC-A2 QFRET fluorescence. inhibition, % at 12.2 µM. 2,000 compounds, 34% hits. AID 743280;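 active means mean inhibition across triplicates above the hit cutoff set in the earlier primary screen, cut at about 19% in these data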;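 further: 0% = enzyme with DMSO and 100% = DMSO wells lacking enzyme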
535nm interf – optically interferes with 535nm fluorescence in sPLA2 counter-screen; AID 743282; BODIPY FL product fluorescence interference, QFRET; shares compounds with sPLA2-III inh; 2,000 compounds, 8.5% hits; inhibition, % at 12.2 µM;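 active means average inhibition above the solvent-only control mean plus 3 SD, cut at about 6% in these data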;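 further: 0% = DMSO with substrate plus product and 100% = DMSO with substrate alone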
BODIPY interf DR – interferes with 535nm fluorescence in dose response counter-screen. 240 tested, under 10 active. IC50, µM. shares compounds with sPLA2-III inh. BODIPY FL product fluorescence interference, cell-free;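 active means IC50 at or below 10 µM; inactive means IC50 above 10 µM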
* = called active by the depositor; · = not tested or not shown.

SMILES	MT1-MMP act inh	H9c2 TAG inh	Efflux pump inh	sPLA2-III inh	sPLA2 confirm	535nm interf	others
CCCC[n+]1c(C)sc2ccc(C)cc21	-2	·	0	-4	·	·
S=c1[nH]nc(-c2cc(-c3ccccc3)n[nH]2)n1/N=C/C=C/c1ccccc1	7	7	0	15	·	·
CCOc1ccc(/C=N/NC(=O)C(=O)NCc2ccco2)cc1	-7	·	0	20*	-6	-3
CCN(CC)S(=O)(=O)c1cc(C(=O)Nc2cc(Cl)ccc2N2CCN(C)CC2)ccc1Cl	-2	·	0	-1	·	·
O=C(Nc1nc(Cc2ccccc2)c(-c2ccccc2)n1Cc1ccccc1)c1ccccc1	·	·	·	20*	2	-5
NNc1nc2c(Cl)c(Cl)ccc2s1	-12	·	0	24*	19	13*
CC(C)(CCC(=S)N1CCOCC1)C1CCCCC1	-2	·	0	19*	18	-7
COc1ccc(NC(=S)c2ccc(N(C)C)cc2)cc1	3	-6	0	20*	10	-5
Fc1cnc(N2CCN(c3ccccc3)CC2)nc1N1CCN(c2ccccc2)CC1	-8	·	0	21*	-1	-7
COc1ccccc1C(=O)NC(=O)CSc1nnnn1C	2	-4	0	16	·	·
COCCCNC(=O)CN1C(=O)CSc2ncccc21	0	0	0	19*	1	-6
CCN(CC)c1ccc(N=Nc2nn(C)c(C)c2[N+](=O)[O-])cc1	44	-14	0	23*	39*	4	BODIPY interf DR=>122
S=C(Nc1cc(Cl)cc(Cl)c1)NC(c1ccccc1)c1ccccc1	·	·	·	-8	·	·
O=C(NNc1nc(-c2ccc(Cl)cc2)cs1)c1ccco1	11	·	0	45*	38*	11*
N#C/C(=N\Nc1ccccc1)C(N)=S	2	-1	0	19*	33*	-3
COc1cc2c3c(c1)C(C)CC(C)(C)N3C(=O)C2=O (configuration not stated)	2	27	0	24*	13	4
N=C(N)SCc1ccccc1Cl	0	7	0	34*	11	-6
CCn1c(-c2nn(-c3ccc(C)cc3)ccc2=O)n[nH]c1=S	-3	-14	0	9	·	·
O=C(Nc1nc(-c2ccccn2)cs1)c1ccc(Cl)s1	-12	54*	0	27*	24*	-3
Cc1ccc2c(c1)N(C(=O)c1ccco1)C(C)(C)c1ssc(=S)c1-2	-18	·	0	18	·	·
Cc1ccc2c(c1)[C@H]1[C@H](CO2)[C@H](c2ccccc2)[C@]2(C)C(=O)Nc3ccccc3C(=O)N12	-13	-2	0	4	·	·
CCCNS(=O)(=O)c1ccc(CCC(=O)N2CCN(CC)CC2)cc1	-2	·	0	21*	-2	-7
COC(=O)/C=c1/s/c(=C(\C#N)C(=O)NCc2ccco2)n(-c2ccccc2)c1=O	9	-44	0	-5	·	·
CCN1C(=O)/C(=C2/C=Cc3ccccc3N2CC)SC1=S	18	·	0	21*	43*	5	BODIPY interf DR=>122
COc1ccc(-c2c(-c3ccsc3)oc3ccc(N4CCOCC4)cc23)cc1	-4	11	0	3	·	·
SMILES	MT1-MMP act inh	H9c2 TAG inh	Efflux pump inh	sPLA2-III inh	sPLA2 confirm	535nm interf	others
CC(=O)C1=CN(Cc2ccccc2)CCC1=O	2	-15	·	5	·	·
CC(N=C1NS(=O)(=O)c2ccccc21)C(=O)N1CCc2ccccc2C1 (configuration not stated)	0	2	0	4	·	·
CCOC(=O)c1c(CSC(=N)N)n(-c2ccc(C)cc2)c2cc(Br)c(OC(C)=O)cc12	-43	74*	0	26*	11	-13
COC(=O)c1ccc2c(C(C)c3ccccc3O)c[nH]c2c1 (configuration not stated)	·	·	·	-62	·	·
O=c1oc(-c2cccc(C(F)(F)F)c2)nn1-c1ccc(C(F)(F)F)cn1	6	9	0	21*	42*	25*
CCCCOc1ccc(CSC(=N)N)cc1Cl	-5	36	0	54*	32*	-26	BODIPY interf DR=>122
COCCCNC(=S)NNC(=S)NCCCOC	1	-3	0	22*	5	-6
S=C(CN1CCCC1=S)N1CCOCC1	7	3	0	0	·	·
COc1cc(/C=N/n2c(COc3ccccc3)n[nH]c2=S)cc(OC)c1OC(C)=O	1	·	0	24*	17	-2
CC[n+]1c(/C=C(\C)OC)sc2ccccc21	3	-6	·	8	·	·
CCOC(=O)C1CCCN(C(=O)c2cc(S(=O)(=O)N3CCCCC3)c[nH]2)C1 (configuration not stated)	0	4	0	7	·	·
CCOC(=O)c1[nH]c(=S)n(Cc2ccccc2)c1C(=O)OCC	0	19	·	18	·	·
O=C(O)c1cccc(Nc2ccc3nonc3c2[N+](=O)[O-])c1	5	-9	0	20*	2	-6
Cc1ccc(C(=O)Nc2nc(-c3ccccn3)cs2)s1	-1	3	1	7	·	·
O=c1oc2cc(O)ccc2s1	3	-3	0	20*	4	-2
Cc1ccc(C(=O)Nc2sc(C)c(C)c2C(=O)c2ccccc2)cc1	0	·	0	23*	-4	-6
COc1ccc(NC(=O)c2cc3c([nH]c4ccccc43)c(C)n2)cc1	2	·	0	-2	·	·
CCCCn1c(N)c(N(CCOC)C(=O)c2cccc(S(=O)(=O)N(C)c3ccc(C)cc3)c2)c(=O)[nH]c1=O	-2	-11	0	6	·	·
COc1ccccc1C(=O)Nc1ccnn1C1CCN(C2CCCCC2)CC1	0	9	·	2	·	·
O=C(Cc1cc(=O)[nH][nH]1)N/N=C/c1ccccc1Cl	·	·	0	-7	·	·
COc1ccccc1/C=C/C=N/n1c(-c2cc(-c3ccccc3)n[nH]2)n[nH]c1=S	7	14	0	21*	-26	9.5*
COc1cc(OC)cc(C2=Cc3ccccc3C(CC(=O)c3ccco3)N2c2ccc(-c3cncnc3)cc2)c1 (configuration not stated)	-5	·	·	3	·	·
COc1ccc(-n2cc(-c3ccccc3)[nH]c2=S)cc1	0	·	0	19*	41*	2	BODIPY interf DR=>122
CC(C)Nc1nc(NC(N)=S)nc(NC(C)C)n1	0	·	0	22*	20*	-5
Cc1ccc(C(=O)C[n+]2cc(-c3ccc(C)cc3)n3c2CCCCC3)cc1	-18	·	0	-38	·	·
CCS(=O)(=O)N1CCC(C(=O)NCc2cccnc2)CC1	3	·	0	20*	-2	-2
